Source: ChEMBL document CHEMBL2346509, “Novel R-roscovitine NO-donor hybrid compounds as potential pro-resolution of inflammation agents” (2013)
Activity calls are given as the source filed them. No cut-off for these calls is given here.

Columns and labels:
[1] = system: Neutrophil; assay: Induction of apoptosis in human neutrophils assessed as pre-necrotic cells at 3 to 10 uM after 6 hrs by annexin V/propidium iodide staining based flow cytometric analysis in presence of ODQ; format: functional, cell-based
Outline: (§1)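 Human blood neutrophils at 5 × 10^6/mL in IMDM/0.1% BSA with antibiotics were pre-incubated for 15 min with L-NAME (prepared in IMDM) or with ODQ (10 μM; from a 10 mM stock in 0.01% NaOH). Test compounds were then added from DMSO stocks and cells cultured in duplicate at 37 °C, 5% CO2. Apoptosis was read by annexin V/PI flow cytometry.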

[2] = system: Neutrophil; assay: Induction of apoptosis in human neutrophils assessed as pre-necrotic cells at 3 to 10 uM after 6 hrs by annexin V/propidium iodide staining based flow cytometric analysis in presence of L-NAME; format: functional, cell-based; outline: as §1
[3] = system: Neutrophil; assay: Induction of apoptosis in human neutrophils assessed as pre-necrotic cells after 6 hrs by annexin V/propidium iodide staining based flow cytometric analysis; format: functional, cell-based
Outline: (§2)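 Neutrophils isolated from peripheral blood of healthy volunteers (>96% purity), resuspended at 5 × 10^6/mL in IMDM with penicillin, streptomycin and 0.1% w/v BSA. Compounds from 50 mM DMSO stocks (final DMSO 0.04–0.12%) were added just before cells, in duplicate, at 37 °C, 5% CO2. Cells were stained with annexin V in Ca-containing HBSS on ice for 10 min in the dark, PI was added, and cells were analysed by flow cytometry. Diff-Quick morphology confirmed results.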

[4] = system: Neutrophil; assay: Induction of apoptosis in human neutrophils assessed as pre-necrotic cells at 3 uM after 6 hrs by annexin V/propidium iodide staining based flow cytometric analysis in presence of PTIO; format: functional, cell-based
Outline: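 Healthy-volunteer neutrophils (>96% pure) at 5 × 10^6/mL in IMDM with 0.1% BSA and penicillin/streptomycin, 37 °C, 5% CO2, in duplicate. Co-incubated with the NO scavenger PTIO, made directly in IMDM. Final DMSO 0.04–0.12%. Cells stained with annexin V (1/500 in CaCl2–HBSS binding buffer) 10 min on ice in the dark, then PI added before flow cytometry.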

[5] = system: Neutrophil; assay: Induction of apoptosis in human neutrophils at 10 uM by annexin V/propidium iodide staining based flow cytometric analysis; format: functional, cell-based; settings: TDE = time-dependent effect; outline: as §2
[6] = system: Neutrophil; assay: Induction of apoptosis in human neutrophils assessed as cellular shrinkage and nuclear pyknosis at 3 uM after 6 hrs by light microscopy analysis; format: functional, cell-based
Outline: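 Neutrophils isolated from healthy volunteers' citrated blood by dextran sedimentation and a density gradient (granulocytes at the 70:81 boundary, >96% pure). Cells at 5 × 10^6/mL in IMDM with penicillin/streptomycin and 0.1% BSA, 37 °C, 5% CO2, treated in duplicate. Final DMSO 0.04–0.12%. Cells cytocentrifuged, methanol-fixed 2 min, Diff-Quick stained, and scored for apoptotic morphology at 40× and 100×.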

[7] = system: Neutrophil; assay: Induction of apoptosis in human neutrophils assessed as apoptotic cells at 3 uM after 6 hrs by annexin V/propidium iodide staining based flow cytometric analysis; format: functional; outline: as §2
[8] = system: Neutrophil; assay: Induction of apoptosis in human neutrophils assessed as necrotic cells at 3 uM after 6 hrs by annexin V/propidium iodide staining based flow cytometric analysis; format: functional; outline: as §2
[9] = system: Neutrophil; assay: Induction of apoptosis in human neutrophils assessed as viable cells at 3 uM after 6 hrs by annexin V/propidium iodide staining based flow cytometric analysis; format: functional; settings: read-out: Activity; outline: as §2
[10] = system: Neutrophil; assay: Induction of apoptosis in human neutrophils assessed as pre-necrotic cells at 3 uM after 6 hrs by annexin V/propidium iodide staining based flow cytometric analysis; format: functional; outline: as §2
[11] = system: Neutrophil; assay: Induction of apoptosis in human neutrophils assessed as secondary necrosis at 10 uM after 8 hrs by annexin V/propidium iodide staining based flow cytometric analysis

Question: How did the Activity [1] turn out when `CC[C@H](CO)Nc1nc(NCc2ccc(OCCCOC)cc2)c2ncn(C(C)C)c2n1` was run?
Answer: Active

Question: And the Activity [2]?
Answer: Active

Question: And the Activity [3]?
Answer: Dose-dependent effect

Question: `CC[C@H](CO)Nc1nc(NCc2ccccc2)c2ncn(C(C)C)c2n1` [SELICICLIB] was tested. Which Activity [4] did it give?
Answer: Active

Question: What about the Activity [1] of the same compound?
Answer: Active

Question: And the Activity [2]?
Answer: Active

Question: What about the Activity [5] of the same compound?
Answer: tde

Question: And the Activity [6]?
Answer: Active

Question: What about the Activity [7] of the same compound?
Answer: 6.98%

Question: What about the Activity [8] of the same compound?
Answer: 0.386%

Question: And the viability at 3 µM [9]?
Answer: 92.6%

Question: What about the Activity [10] of the same compound?
Answer: 0.033%

Question: What about the Activity [11] of the same compound?
Answer: Active

Question: How did the Activity [4] turn out when `CN1C(=O)[C@]23CC4=CC=C[C@H](O)[C@H]4N2C(=O)[C@@]1(CO)SS3` was run?
Answer: Active

Question: For `CC[C@H](CO)Nc1nc(NCc2ccc(OCCCO[N+](=O)[O-])cc2)c2ncn(C(C)C)c2n1`, which Activity [4] is on record?
Answer: inactive

Question: And the Activity [1]?
Answer: Active

Question: What about the Activity [2] of the same compound?
Answer: Active

Question: What about the Activity [3] of the same compound?
Answer: Dose-dependent effect

Question: What about the Activity [5] of the same compound?
Answer: tde

Question: What about the Activity [6] of the same compound?
Answer: Active

Question: What about the Activity [7] of the same compound?
Answer: 86.9%

Question: What about the Activity [8] of the same compound?
Answer: 0.63%

Question: What about the viability at 3 µM [9] of the same compound?
Answer: 12.5%

Question: And the Activity [10]?
Answer: 0.017%

Question: And the Activity [11]?
Answer: Active

Question: How did the Activity [3] turn out when `CC[C@H](CO)Nc1nc(NCc2ccc(OCc3nonc3C(N)=O)cc2)c2ncn(C(C)C)c2n1` was run?
Answer: Dose-dependent effect

Question: How did the Activity [1] turn out when `CC[C@H](COC(=O)CCCO[N+](=O)[O-])Nc1nc(NCc2ccccc2)c2ncn(C(C)C)c2n1` was run?
Answer: Active

Question: What about the Activity [2] of the same compound?
Answer: Active

Question: What about the Activity [3] of the same compound?
Answer: Dose-dependent effect

Question: And the Activity [5]?
Answer: tde

Question: What about the Activity [11] of the same compound?
Answer: Active

Question: With `CC[C@H](CO)Nc1nc(NCc2ccc(OCc3no[n+]([O-])c3C(N)=O)cc2)c2ncn(C(C)C)c2n1` as the compound, how does the Activity [1] read?
Answer: Active

Question: And the Activity [2]?
Answer: Active

Question: What about the Activity [3] of the same compound?
Answer: Dose-dependent effect

Question: What about the Activity [5] of the same compound?
Answer: tde

Question: What about the Activity [11] of the same compound?
Answer: Active
